For 24 compounds, IC50 results are on record in ChEMBL document CHEMBL4665630, “Synthesis and biological evaluation of anthraquinone derivatives as allosteric phosphoglycerate mutase 1 inhibitors for cancer treatment” (Eur J Med Chem, 2019).

pIC50: −log10 of the molar value. A value given as a limit tells only on which side of the number the result lay.

Assay [1] concerns the target Phosphoglycerate mutase 1 (Homo sapiens, UniProt P18669). Put plainly: Inhibition of human recombinant PGAM1 by measuring decrease in OD by enzyme based assay. In a few lines: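 C-terminal His6-tagged PGAM1, Ni-NTA purified, 4.6 nM, preincubated with inhibitor in DMSO; coupled enolase/pyruvate kinase M2/LDH system in 100 mM Tris-HCl, 100 mM KCl, 5 mM MgCl2, 1 mM ADP, 0.2 mM NADH, 4 mM 3PG; NADH loss read at 340 nm. Counter-screen without PGAM1 using 4 mM 2PG. Mean ± s.d., n=3.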

The next assay relates to NCI-H1299. Put plainly: Antiproliferative activity against human H1299 cells assessed as reduction in cell viability measured after 72 hrs by MTT assay. It is filed as functional, cell-based. The note with it: NCI-H1299, 72 h. The gist of the method: (§1)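 Cells grown in RPMI-1640 (H1299, PC9) or F-12K (A549) with 10% FBS and penicillin/streptomycin; 2000 H1299 or A549 or 1000 PC9 cells per well, attached 24 h, exposed to inhibitor 72 h; MTT 0.5 mg/mL for 4 h, absorbance at 570 nm; mean ± s.d., n=3.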

The test system of another assay is A549. Put plainly: Antiproliferative activity against human A549 cells assessed as reduction in cell viability measured after 72 hrs by MTT assay. It is filed as functional, cell-based. The note with it: A549, 72 h. In a few lines:
as §1

A further assay has as its system PC-9. Put plainly: Antiproliferative activity against human PC-9 cells assessed as reduction in cell viability measured after 72 hrs by MTT assay. The format is functional, cell-based. To be noted: PC-9, 72 h. The gist of the method: as §1
Background: Formazan colour is commonly taken as a measure of viable cells.

Phosphoglycerate mutase 1, sequence (P18669 whole entry): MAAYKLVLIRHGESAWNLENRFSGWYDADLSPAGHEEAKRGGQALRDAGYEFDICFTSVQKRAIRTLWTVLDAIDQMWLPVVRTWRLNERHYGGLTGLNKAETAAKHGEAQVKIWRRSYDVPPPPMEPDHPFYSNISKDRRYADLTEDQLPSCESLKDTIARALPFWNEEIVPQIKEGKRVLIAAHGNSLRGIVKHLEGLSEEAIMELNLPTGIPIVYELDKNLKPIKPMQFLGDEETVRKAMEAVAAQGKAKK

The pIC50 is the negative decadic logarithm of the IC50, by convention in mol/L. `CN1CCN(c2ccc(S(=O)(=O)Nc3cc4c(c(O)c3O)C(=O)c3ccccc3C4=O)cc2)CC1`: the pIC50 in assay [1] is less than 5.00.
In the case of `O=C1c2ccccc2C(=O)c2c1cc(NS(=O)(=O)c1ccc(-c3ccc(Cl)cc3)cc1)c(O)c2O`, the pIC50 with NCI-H1299 is 5.20; in assay [1], 6.85; with A549 it was 5.17; in the assay with PC-9 it was 5.18.
Turning to `CS(=O)(=O)Nc1cc2c(c(O)c1O)C(=O)c1ccccc1C2=O`, the values for the pIC50 (in the assay on NCI-H1299; in assay [1]) were 4.55 and 5.27, respectively.
Turning to `CC(C)(C)c1ccc(S(=O)(=O)Nc2cc3c(c(O)c2O)C(=O)c2ccccc2C3=O)cc1`, the pIC50 in the assay on NCI-H1299 is 4.99; in assay [1] it was 6.31; with A549, 5.09; in the assay with PC-9, 5.02.
Take `O=C1c2ccccc2C(=O)c2c1cc(NS(=O)(=O)c1cccc3cccnc13)c(O)c2O`: the results for the pIC50 (in the assay on NCI-H1299; in assay [1]) were 4.32 and 5.69, respectively.
On to `O=C1c2ccccc2C(=O)c2c1cc(NS(=O)(=O)c1ccc(Cl)c(C(F)(F)F)c1)c(O)c2O`, for which the pIC50 is 4.89 in the assay with NCI-H1299, 6.26 in assay [1], 4.67 with A549 and 4.76 with PC-9.
In the case of `O=C1c2ccccc2C(=O)c2c1cc(NS(=O)(=O)N1CCOCC1)c(O)c2O`, the pIC50 in assay [1] is less than 5.00.
With `O=C1c2ccccc2C(=O)c2c1cc(NS(=O)(=O)c1ccccc1)c(O)c2O`, the pIC50 is 4.67 with NCI-H1299 and 5.82 in assay [1].
The like results for `O=C1c2ccccc2C(=O)c2c1cc(NS(=O)(=O)C1CCCCC1)c(O)c2O` were, in that order, 4.66 and 5.76.
On to `COc1ccc(S(=O)(=O)Nc2cc3c(c(O)c2O)C(=O)c2ccccc2C3=O)c(OC)c1`, for which the pIC50 is 4.70 in the assay with NCI-H1299 and 5.54 in assay [1].
The like results for `O=C1c2ccccc2C(=O)c2c1cc(NS(=O)(=O)c1ccc(F)c(C(F)(F)F)c1)c(O)c2O` were, in that order, 4.65 and 6.20.
On to `O=C1c2ccccc2C(=O)c2c1cc(NS(=O)(=O)c1ccc3ccccc3c1)c(O)c2O`, for which the pIC50 in the assay on NCI-H1299 is 5.06; in assay [1], 6.72; with A549 it was less than 4.00; in the assay on PC-9 it was 5.33.
Taken in the same sequence, the figures for `O=C1c2ccccc2C(=O)c2c1cc(NS(=O)(=O)c1cccc3ccccc13)c(O)c2O` were 5.11, 5.89, 4.30 and 4.74.
As for `CC1CC(C)CN(c2ccc(S(=O)(=O)Nc3cc4c(c(O)c3O)C(=O)c3ccccc3C4=O)cc2)C1` (configuration not stated), the pIC50 with NCI-H1299 was 4.99; in assay [1], 5.59; in the assay on A549, 5.04; with PC-9, 4.94.
For the compound `O=C1c2ccccc2C(=O)c2c1cc(NS(=O)(=O)c1ccc(N3CCCCC3)cc1)c(O)c2O`, the pIC50 was 5.00 in the assay on NCI-H1299, 6.48 in assay [1], 5.20 in the assay on A549 and 5.52 in the assay on PC-9.
With `O=C1c2ccccc2C(=O)c2c1cc(NS(=O)(=O)c1ccc(Cl)s1)c(O)c2O`, the pIC50 in the assay with NCI-H1299 is 4.75; in assay [1] it was 6.26; with A549, 4.91; in the assay with PC-9, 4.79.
`Cc1ccc(S(=O)(=O)Nc2cc3c(c(O)c2O)C(=O)c2ccccc2C3=O)cc1`: the pIC50 with NCI-H1299 is 5.11; in assay [1], 6.44; in the assay on A549, 4.60; in the assay with PC-9 it was 4.80.
On to `O=C1c2ccccc2C(=O)c2c1cc(NS(=O)(=O)c1ccc(C3CCCCC3)cc1)c(O)c2O`, for which the pIC50 is 5.34 in the assay on NCI-H1299, 7.01 in assay [1], 4.95 in the assay on A549 and 4.94 in the assay on PC-9.
With `COc1cccc(S(=O)(=O)Nc2cc3c(c(O)c2O)C(=O)c2ccccc2C3=O)c1`, the values for the pIC50 (with NCI-H1299; in assay [1]) were 4.56 and 6.32, respectively.
As to `CN(C)S(=O)(=O)Nc1cc2c(c(O)c1O)C(=O)c1ccccc1C2=O`, the pIC50 in assay [1] is less than 5.00.
Regarding `COc1ccc(S(=O)(=O)Nc2cc3c(c(O)c2O)C(=O)c2ccccc2C3=O)cc1OC`, the values for the pIC50 (with NCI-H1299; in assay [1]) were 4.57 and 5.55, respectively.
Taken in the same sequence, the figures for `O=C1c2ccccc2C(=O)c2c1cc(NS(=O)(=O)c1cccs1)c(O)c2O` were 4.59 and 6.08.
Taken in the same sequence, the figures for `CCCCS(=O)(=O)Nc1cc2c(c(O)c1O)C(=O)c1ccccc1C2=O` were 4.41 and 5.69.
With `O=C1c2ccccc2C(=O)c2c1cc(NS(=O)(=O)c1ccc(-c3ccc(F)cc3)cc1)c(O)c2O`, the pIC50 is 5.21 with NCI-H1299, 6.59 in assay [1], 4.92 in the assay on A549 and 5.27 in the assay with PC-9.
